Reference: ChEMBL document CHEMBL3351385, “Synthesis and preliminary mechanistic evaluation of 5-(p-tolyl)-1-(quinolin-2-yl)pyrazole-3-carboxylic acid amides with potent antiproliferative activity on human cancer cell lines” (Eur J Med Chem, 2014)
pIC50: −log10 of the molar value.

Key:
[1] = target: NUAK family SNF1-like kinase 1 (Homo sapiens) (UniProt O60285); test: Inhibition of NUAK1 (unknown origin) assessed as remaining enzyme activity at 10 uM by radioactive [33P]-ATP filter binding assay
[2] = target: Ephrin type-A receptor 2 (Homo sapiens) (UniProt P29317); test: Inhibition of EPHA2 (unknown origin) assessed as remaining enzyme activity at 10 uM by radioactive [33P]-ATP filter binding assay
Outline: (§1)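 A single 10 µM concentration was tested across a 140-kinase panel. Activity was measured by a radioactive 33P-ATP filter-binding assay run at the International Center for Kinase Profiling, University of Dundee.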

[3] = target: Tyrosine-protein kinase CSK (Homo sapiens) (UniProt P41240); test: Inhibition of CSK (unknown origin) assessed as remaining enzyme activity at 10 uM by radioactive [33P]-ATP filter binding assay; outline: as §1
[4] = target: Tyrosine-protein kinase Lck (Homo sapiens) (UniProt P06239); test: Inhibition of LCK (unknown origin) assessed as remaining enzyme activity at 10 uM by radioactive [33P]-ATP filter binding assay
[5] = target: Fibroblast growth factor receptor 1 (Homo sapiens) (UniProt P11362); test: Inhibition of FGFR1 (unknown origin) assessed as remaining enzyme activity at 10 uM by radioactive [33P]-ATP filter binding assay; outline: as §1
[6] = target: Serine/threonine-protein kinase Chk2 (Homo sapiens) (UniProt O96017); test: Inhibition of CHK2 (unknown origin) assessed as remaining enzyme activity at 10 uM by radioactive [33P]-ATP filter binding assay; outline: as §1
[7] = target: Mitogen-activated protein kinase kinase kinase 9 (Homo sapiens) (UniProt P80192); test: Inhibition of MLK1 (unknown origin) assessed as remaining enzyme activity at 10 uM by radioactive [33P]-ATP filter binding assay
[8] = target: Serine/threonine-protein kinase PINK1, mitochondrial (Homo sapiens) (UniProt Q9BXM7); test: Inhibition of PINK (unknown origin) assessed as remaining enzyme activity at 10 uM by radioactive [33P]-ATP filter binding assay
[9] = target: Mitogen-activated protein kinase 13 (Homo sapiens) (UniProt O15264); test: Inhibition of p38delta (unknown origin) assessed as remaining enzyme activity at 10 uM by radioactive [33P]-ATP filter binding assay
[10] = target: Mitogen-activated protein kinase 9 (Homo sapiens) (UniProt P45984); test: Inhibition of JNK2 (unknown origin) assessed as remaining enzyme activity at 10 uM by radioactive [33P]-ATP filter binding assay
[11] = target: Mitogen-activated protein kinase 14 (Homo sapiens) (UniProt Q16539); test: Inhibition of p38alpha (unknown origin) assessed as remaining enzyme activity at 10 uM by radioactive [33P]-ATP filter binding assay
[12] = target: Vascular endothelial growth factor receptor (Homo sapiens) (UniProt P17948+P35916+P35968); test: Inhibition of VEGFR (unknown origin) assessed as remaining enzyme activity at 10 uM by radioactive [33P]-ATP filter binding assay; assay type: protein assay
[13] = target: Calcium/calmodulin-dependent protein kinase kinase 2 (Homo sapiens) (UniProt Q96RR4); test: Inhibition of CAMKKB (unknown origin) assessed as remaining enzyme activity at 10 uM by radioactive [33P]-ATP filter binding assay; outline: as §1
[14] = target: Homeodomain-interacting protein kinase 3 (Homo sapiens) (UniProt Q9H422); test: Inhibition of HIPK3 (unknown origin) assessed as remaining enzyme activity at 10 uM by radioactive [33P]-ATP filter binding assay
[15] = target: Serine/threonine-protein kinase ULK2 (Homo sapiens) (UniProt Q8IYT8); test: Inhibition of ULK2 (unknown origin) assessed as remaining enzyme activity at 10 uM by radioactive [33P]-ATP filter binding assay
[16] = target: Casein kinase I isoform delta (Homo sapiens) (UniProt P48730); test: Inhibition of CK1delta (unknown origin) assessed as remaining enzyme activity at 10 uM by radioactive [33P]-ATP filter binding assay; outline: as §1
[17] = Cytotoxicity against human HuH7 cells after 72 hrs by SRB assay; assay type: functional, cell-based; settings: Huh-7, 72 h
Outline: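 Cells kept in DMEM with 10% FCS and penicillin/streptomycin at 37°C, 5% CO2. 2000–3000 cells/well were seeded, and medium was refreshed the next day. DMSO solutions were added over 2.5–40 µM with matched DMSO-only controls for 72 h. Cells were then TCA-fixed, stained with 0.4% SRB in 1% acetic acid, solubilized in 10 mM Tris pH 8 and read at 515 nm. Data were normalized to DMSO wells and expressed as mean ±SD.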

[18] = target: Protein-tyrosine kinase 6 (Homo sapiens) (UniProt Q13882); test: Inhibition of BRK (unknown origin) assessed as remaining enzyme activity at 10 uM by radioactive [33P]-ATP filter binding assay; outline: as §1
[19] = target: Rho-associated protein kinase 2 (Homo sapiens) (UniProt O75116); test: Inhibition of ROCK2 (unknown origin) assessed as remaining enzyme activity at 10 uM by radioactive [33P]-ATP filter binding assay
[20] = target: Mitogen-activated protein kinase 3 (Homo sapiens) (UniProt P27361); test: Inhibition of ERK1 (unknown origin) assessed as remaining enzyme activity at 10 uM by radioactive [33P]-ATP filter binding assay; outline: as §1
[21] = target: Casein kinase II (Homo sapiens) (UniProt P67870+P68400+P19784); test: Inhibition of CK2 (unknown origin) assessed as remaining enzyme activity at 10 uM by radioactive [33P]-ATP filter binding assay; assay type: protein-complex assay; outline: as §1
[22] = target: Mitogen-activated protein kinase kinase kinase 7, TAK1 (Homo sapiens) (UniProt O43318); test: Inhibition of TAK1 (unknown origin) assessed as remaining enzyme activity at 10 uM by radioactive [33P]-ATP filter binding assay
[23] = target: Tau-tubulin kinase 1 (Homo sapiens) (UniProt Q5TCY1); test: Inhibition of TTBK1 (unknown origin) assessed as remaining enzyme activity at 10 uM by radioactive [33P]-ATP filter binding assay
[24] = target: MAP kinase-interacting serine/threonine-protein kinase 1 (Homo sapiens) (UniProt Q9BUB5); test: Inhibition of MNK1 (unknown origin) assessed as remaining enzyme activity at 10 uM by radioactive [33P]-ATP filter binding assay
[25] = Induction of cell cycle arrest in human HuH7 cells assessed as accumulation at S phase at cytotoxic IC50 level after 48 hrs by propidium iodide staining based FACS method; assay type: functional, Huh-7
Outline: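 Huh7 cells were seeded at 150,000–300,000 per 100-mm dish and left 24 h. […] Cells were stained with a propidium iodide-containing cell cycle reagent, and subG1, G0/G1, S and G2/M fractions were scored by flow cytometry.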

[26] = target: Serine/threonine-protein kinase MARK1 (Homo sapiens) (UniProt Q9P0L2); test: Inhibition of MARK1 (unknown origin) assessed as remaining enzyme activity at 10 uM by radioactive [33P]-ATP filter binding assay
[27] = target: Aurora kinase A (Homo sapiens) (UniProt O14965); test: Inhibition of Aurora A (unknown origin) assessed as remaining enzyme activity at 10 uM by radioactive [33P]-ATP filter binding assay; outline: as §1

Tyrosine-protein kinase Lck (Homo sapiens), sequence (P06239 2-509 limits assumed): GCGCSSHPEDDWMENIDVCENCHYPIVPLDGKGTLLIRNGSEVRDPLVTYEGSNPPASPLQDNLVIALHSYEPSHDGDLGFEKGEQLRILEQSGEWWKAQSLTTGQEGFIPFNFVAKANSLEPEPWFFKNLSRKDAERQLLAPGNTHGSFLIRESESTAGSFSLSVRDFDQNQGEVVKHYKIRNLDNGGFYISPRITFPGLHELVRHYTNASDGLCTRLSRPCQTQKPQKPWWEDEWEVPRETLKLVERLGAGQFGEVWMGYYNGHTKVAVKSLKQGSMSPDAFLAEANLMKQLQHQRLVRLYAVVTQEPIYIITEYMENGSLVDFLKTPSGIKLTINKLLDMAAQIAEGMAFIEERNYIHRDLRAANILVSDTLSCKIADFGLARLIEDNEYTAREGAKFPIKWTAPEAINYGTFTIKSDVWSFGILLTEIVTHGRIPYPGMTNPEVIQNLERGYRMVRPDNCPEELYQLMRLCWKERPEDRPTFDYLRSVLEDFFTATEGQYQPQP
Mitogen-activated protein kinase 9 (Homo sapiens), sequence (P45984 whole entry, looked up): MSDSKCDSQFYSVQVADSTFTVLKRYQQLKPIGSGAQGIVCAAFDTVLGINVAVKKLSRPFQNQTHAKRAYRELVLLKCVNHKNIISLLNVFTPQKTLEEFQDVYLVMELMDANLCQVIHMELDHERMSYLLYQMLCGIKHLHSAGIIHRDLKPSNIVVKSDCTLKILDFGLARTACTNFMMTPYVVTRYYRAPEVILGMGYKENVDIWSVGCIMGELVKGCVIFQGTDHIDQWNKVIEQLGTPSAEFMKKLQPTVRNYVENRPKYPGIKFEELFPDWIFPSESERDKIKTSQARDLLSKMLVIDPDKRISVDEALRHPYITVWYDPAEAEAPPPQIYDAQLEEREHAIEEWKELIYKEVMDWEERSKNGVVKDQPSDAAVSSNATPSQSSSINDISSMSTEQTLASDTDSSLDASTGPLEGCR
Tau-tubulin kinase 1 (Homo sapiens), sequence (Q5TCY1 whole entry): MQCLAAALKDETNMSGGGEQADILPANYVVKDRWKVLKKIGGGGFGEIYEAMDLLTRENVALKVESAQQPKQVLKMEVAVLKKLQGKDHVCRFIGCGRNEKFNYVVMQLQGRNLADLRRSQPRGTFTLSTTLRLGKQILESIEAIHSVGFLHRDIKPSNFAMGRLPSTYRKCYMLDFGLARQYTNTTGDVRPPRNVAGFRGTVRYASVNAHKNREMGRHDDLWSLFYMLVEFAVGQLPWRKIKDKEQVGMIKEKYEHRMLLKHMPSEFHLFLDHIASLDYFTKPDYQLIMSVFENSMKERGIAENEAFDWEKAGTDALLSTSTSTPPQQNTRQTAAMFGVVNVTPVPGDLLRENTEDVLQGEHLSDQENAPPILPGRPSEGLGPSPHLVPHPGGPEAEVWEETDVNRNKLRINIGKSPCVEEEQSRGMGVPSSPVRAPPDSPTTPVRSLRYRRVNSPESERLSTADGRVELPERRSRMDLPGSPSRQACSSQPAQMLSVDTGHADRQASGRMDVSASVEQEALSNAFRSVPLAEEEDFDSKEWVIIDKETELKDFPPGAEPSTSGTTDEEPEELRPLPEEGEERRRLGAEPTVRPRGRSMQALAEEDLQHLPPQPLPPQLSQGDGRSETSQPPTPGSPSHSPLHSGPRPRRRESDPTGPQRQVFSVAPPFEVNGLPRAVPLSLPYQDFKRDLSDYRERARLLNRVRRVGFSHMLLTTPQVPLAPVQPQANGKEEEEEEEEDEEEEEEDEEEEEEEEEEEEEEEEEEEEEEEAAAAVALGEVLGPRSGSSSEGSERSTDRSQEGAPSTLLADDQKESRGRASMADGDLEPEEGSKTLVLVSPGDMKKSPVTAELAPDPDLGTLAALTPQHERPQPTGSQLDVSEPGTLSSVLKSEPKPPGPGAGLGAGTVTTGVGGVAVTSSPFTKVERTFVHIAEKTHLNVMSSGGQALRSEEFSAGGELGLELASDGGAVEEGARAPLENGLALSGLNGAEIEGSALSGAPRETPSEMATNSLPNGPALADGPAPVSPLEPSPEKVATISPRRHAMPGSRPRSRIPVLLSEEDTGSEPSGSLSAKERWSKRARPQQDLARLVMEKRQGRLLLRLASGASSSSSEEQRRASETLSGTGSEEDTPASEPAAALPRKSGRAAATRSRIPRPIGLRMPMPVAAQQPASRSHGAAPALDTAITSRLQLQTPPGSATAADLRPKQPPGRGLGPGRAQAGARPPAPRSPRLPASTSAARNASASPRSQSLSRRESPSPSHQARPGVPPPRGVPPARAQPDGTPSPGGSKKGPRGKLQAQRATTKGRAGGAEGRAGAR
Ephrin type-A receptor 2 (Homo sapiens), sequence (P29317 whole entry): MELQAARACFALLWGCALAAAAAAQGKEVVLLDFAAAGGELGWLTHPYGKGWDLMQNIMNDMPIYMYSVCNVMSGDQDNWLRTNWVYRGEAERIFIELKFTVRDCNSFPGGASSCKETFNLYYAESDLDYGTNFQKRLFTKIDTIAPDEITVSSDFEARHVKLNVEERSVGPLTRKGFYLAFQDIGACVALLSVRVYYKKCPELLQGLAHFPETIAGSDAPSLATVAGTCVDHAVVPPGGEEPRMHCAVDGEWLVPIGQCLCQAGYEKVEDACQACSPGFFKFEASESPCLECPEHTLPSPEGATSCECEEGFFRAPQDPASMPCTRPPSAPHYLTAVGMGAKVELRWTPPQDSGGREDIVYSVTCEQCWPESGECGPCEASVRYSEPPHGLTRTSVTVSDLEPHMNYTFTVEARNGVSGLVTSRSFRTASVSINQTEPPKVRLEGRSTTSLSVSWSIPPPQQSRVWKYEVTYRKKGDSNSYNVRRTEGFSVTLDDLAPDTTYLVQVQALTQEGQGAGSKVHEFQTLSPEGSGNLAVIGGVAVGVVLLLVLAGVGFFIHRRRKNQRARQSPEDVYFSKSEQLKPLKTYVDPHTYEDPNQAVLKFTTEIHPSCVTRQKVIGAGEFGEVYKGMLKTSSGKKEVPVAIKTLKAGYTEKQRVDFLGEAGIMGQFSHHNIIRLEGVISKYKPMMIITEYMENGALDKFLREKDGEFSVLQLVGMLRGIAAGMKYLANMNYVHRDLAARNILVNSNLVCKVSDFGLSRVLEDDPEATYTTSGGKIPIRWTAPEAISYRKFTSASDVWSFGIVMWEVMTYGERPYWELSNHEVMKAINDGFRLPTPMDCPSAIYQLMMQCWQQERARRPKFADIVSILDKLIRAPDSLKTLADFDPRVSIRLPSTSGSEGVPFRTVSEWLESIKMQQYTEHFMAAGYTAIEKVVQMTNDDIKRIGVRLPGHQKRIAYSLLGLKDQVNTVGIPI
Calcium/calmodulin-dependent protein kinase kinase 2 (Homo sapiens), sequence (Q96RR4 2-588 limits assumed): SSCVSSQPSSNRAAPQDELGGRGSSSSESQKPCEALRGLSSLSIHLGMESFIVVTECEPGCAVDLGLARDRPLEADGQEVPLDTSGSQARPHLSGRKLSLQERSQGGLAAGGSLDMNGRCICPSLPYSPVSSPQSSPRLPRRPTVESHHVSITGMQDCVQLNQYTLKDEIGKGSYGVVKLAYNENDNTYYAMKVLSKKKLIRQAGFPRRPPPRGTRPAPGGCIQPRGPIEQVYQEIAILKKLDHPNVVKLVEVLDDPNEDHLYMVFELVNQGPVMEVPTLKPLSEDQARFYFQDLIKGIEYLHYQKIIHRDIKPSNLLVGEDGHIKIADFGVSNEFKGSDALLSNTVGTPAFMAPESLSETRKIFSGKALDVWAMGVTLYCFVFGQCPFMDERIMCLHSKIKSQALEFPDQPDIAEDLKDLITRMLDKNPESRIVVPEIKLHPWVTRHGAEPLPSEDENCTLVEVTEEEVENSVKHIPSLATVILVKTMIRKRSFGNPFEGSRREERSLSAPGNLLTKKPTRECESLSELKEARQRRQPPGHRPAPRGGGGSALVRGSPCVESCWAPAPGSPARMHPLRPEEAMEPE
Mitogen-activated protein kinase kinase kinase 7, TAK1 (Homo sapiens), sequence (O43318 whole entry, looked up): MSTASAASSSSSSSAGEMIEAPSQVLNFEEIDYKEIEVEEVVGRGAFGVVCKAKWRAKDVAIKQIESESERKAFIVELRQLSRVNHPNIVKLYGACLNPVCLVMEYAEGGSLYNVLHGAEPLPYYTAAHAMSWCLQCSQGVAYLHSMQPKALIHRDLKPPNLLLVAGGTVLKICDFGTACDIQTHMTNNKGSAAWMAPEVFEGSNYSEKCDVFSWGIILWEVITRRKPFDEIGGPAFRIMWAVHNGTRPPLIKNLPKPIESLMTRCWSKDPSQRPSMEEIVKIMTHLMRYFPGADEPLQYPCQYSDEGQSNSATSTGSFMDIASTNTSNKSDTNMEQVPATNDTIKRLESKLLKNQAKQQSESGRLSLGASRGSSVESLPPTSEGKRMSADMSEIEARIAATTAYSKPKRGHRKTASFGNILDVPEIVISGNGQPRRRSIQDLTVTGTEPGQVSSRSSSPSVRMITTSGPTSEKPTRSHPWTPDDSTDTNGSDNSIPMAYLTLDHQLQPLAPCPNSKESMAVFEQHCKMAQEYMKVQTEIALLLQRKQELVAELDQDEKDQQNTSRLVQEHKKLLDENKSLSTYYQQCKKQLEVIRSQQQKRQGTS
Casein kinase I isoform delta (Homo sapiens), sequence (P48730 whole entry, looked up, canonical isoform): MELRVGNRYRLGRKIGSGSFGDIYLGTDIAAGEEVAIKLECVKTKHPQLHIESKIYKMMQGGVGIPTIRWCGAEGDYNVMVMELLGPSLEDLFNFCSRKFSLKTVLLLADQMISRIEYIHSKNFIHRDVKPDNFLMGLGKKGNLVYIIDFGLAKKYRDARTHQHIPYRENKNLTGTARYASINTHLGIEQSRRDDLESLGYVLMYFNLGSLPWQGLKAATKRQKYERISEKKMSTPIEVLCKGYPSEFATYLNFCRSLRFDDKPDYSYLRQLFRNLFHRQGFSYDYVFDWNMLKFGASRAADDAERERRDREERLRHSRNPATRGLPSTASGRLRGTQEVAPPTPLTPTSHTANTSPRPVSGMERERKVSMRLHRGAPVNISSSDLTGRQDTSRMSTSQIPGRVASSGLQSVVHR

`Cc1ccc(-c2cc(C(=O)Nc3ccnc(Cl)c3)nn2-c2ccc3ccccc3n2)cc1` gave an Activity [1] of 100%, an Activity [2] of 111% and an Activity [3] of 109%. For the same compound, the Activity [4] was 99%, the Activity [5] was 127% and the Activity [6] was 94%. For the same compound, the Activity [7] was 90%, the Activity [8] was 114% and the Activity [9] was 87%. The Activity [10] was 100%, the Activity [11] was 95% and the Activity [12] was 92%. For the same compound, the Activity [13] was 85%, the Activity [14] was 100% and the Activity [15] was 112%. The Activity [16] was 96%, the pIC50 [17] was 5.80 and the Activity [18] was 109%. The Activity [19] was 85%, the Activity [20] was 103% and the Activity [21] was 85%. For the same compound, the Activity [22] was 91%, the Activity [23] was 104% and the Activity [24] was 104%. The Activity [25] was 10.3%, the Activity [26] was 99% and the Activity [27] was 120%.
